System: Fibroblast
Experiment: Multiplex assay against human fibroblast
Type: toxicity, cell-based
How it was run: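 Four dyes were applied at seeding to live cells: Hoechst33342, BioTracker Green Microtubule Cytoskeleton Dye, MitoTracker Red and Annexin V Alexa Fluor 680. Imaging after compound addition used a CQ1 microscope at 37°C and 5% CO2. CellPathfinder machine-learning gating then sorted cells into Hoechst high-intensity objects or normal cells, normal cells into healthy, pyknosed or fragmented nuclei, and pyknosed cells into mitotic or apoptotic, with tubulin, mitochondrial-mass and membrane-permeability phenotypes given as per cents of healthy-nucleus cells.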

[1] = 12 h, 1 µM, compound concentration 1 uM, replicate 1
[2] = 12 h, 1 µM, compound concentration 1 uM, replicate 2
[3] = 12 h, 10 µM, compound concentration 10 uM, replicate 1
[4] = 12 h, 10 µM, compound concentration 10 uM, replicate 2
[5] = 24 h, 1 µM, compound concentration 1 uM, replicate 1
[6] = 24 h, 1 µM, compound concentration 1 uM, replicate 2
[7] = 24 h, 10 µM, compound concentration 10 uM, replicate 1
[8] = 24 h, 10 µM, compound concentration 10 uM, replicate 2
[9] = 48 h, 1 µM, compound concentration 1 uM, replicate 1
[10] = 48 h, 1 µM, compound concentration 1 uM, replicate 2
[11] = 48 h, 10 µM, compound concentration 10 uM, replicate 1
[12] = 48 h, 10 µM, compound concentration 10 uM, replicate 2

CC1(COc2ccc3c(c2)ncn3-c2ccc3cccc(N4CCC(N)CC4)c3n2)COC1 [CRENOLANIB]
Population Apoptotic (%) [1]: 61% | Population Fragmented Nuclei (%) [1]: 27% | Population Healthy Nuclei (%) [1]: 60% | Population Hoechst High Intensity Objects (%) [1]: 2% | Population Membrane Permeable-Phenotype (%) [1]: 0% | Population Mitochondria Different-Phenotype (%) [1]: 4% | Population Mitotic Cells (%) [1]: 38% | Population Normal (%) [1]: 97% | Population Pyknosed Nuclei (%) [1]: 12% | Population Tubulin-Different-Phenotype (%) [1]: 48% | Population Apoptotic (%) [2]: 18% | Population Fragmented Nuclei (%) [2]: 33% | Population Healthy Nuclei (%) [2]: 47% | Population Hoechst High Intensity Objects (%) [2]: 4% | Population Membrane Permeable-Phenotype (%) [2]: 7% | Population Mitochondria Different-Phenotype (%) [2]: 9% | Population Mitotic Cells (%) [2]: 81% | Population Normal (%) [2]: 95% | Population Pyknosed Nuclei (%) [2]: 18% | Population Tubulin-Different-Phenotype (%) [2]: 67% | Population Apoptotic (%) [3]: 33% | Population Fragmented Nuclei (%) [3]: 21% | Population Healthy Nuclei (%) [3]: 48% | Population Hoechst High Intensity Objects (%) [3]: 4% | Population Membrane Permeable-Phenotype (%) [3]: 2% | Population Mitochondria Different-Phenotype (%) [3]: 6% | Population Mitotic Cells (%) [3]: 66% | Population Normal (%) [3]: 95% | Population Pyknosed Nuclei (%) [3]: 30% | Population Tubulin-Different-Phenotype (%) [3]: 43% | Population Apoptotic (%) [4]: 34% | Population Fragmented Nuclei (%) [4]: 29% | Population Healthy Nuclei (%) [4]: 40% | Population Hoechst High Intensity Objects (%) [4]: 13% | Population Membrane Permeable-Phenotype (%) [4]: 6% | Population Mitochondria Different-Phenotype (%) [4]: 9% | Population Mitotic Cells (%) [4]: 65% | Population Normal (%) [4]: 86% | Population Tubulin-Different-Phenotype (%) [4]: 48% | Population Apoptotic (%) [5]: 92% | Population Fragmented Nuclei (%) [5]: 29% | Population Healthy Nuclei (%) [5]: 60% | Population Hoechst High Intensity Objects (%) [5]: 0% | Population Membrane Permeable-Phenotype (%) [5]: 0% | Population Mitochondria Different-Phenotype (%) [5]: 9% | Population Mitotic Cells (%) [5]: 7% | Population Normal (%) [5]: 99% | Population Pyknosed Nuclei (%) [5]: 9% | Population Tubulin-Different-Phenotype (%) [5]: 61% | Population Apoptotic (%) [6]: 50% | Population Fragmented Nuclei (%) [6]: 41% | Population Healthy Nuclei (%) [6]: 48% | Population Hoechst High Intensity Objects (%) [6]: 1% | Population Membrane Permeable-Phenotype (%) [6]: 4% | Population Mitotic Cells (%) [6]: 50% | Population Normal (%) [6]: 98% | Population Pyknosed Nuclei (%) [6]: 10% | Population Tubulin-Different-Phenotype (%) [6]: 63% | Population Apoptotic (%) [7]: 36% | Population Fragmented Nuclei (%) [7]: 23% | Population Healthy Nuclei (%) [7]: 51% | Population Hoechst High Intensity Objects (%) [7]: 16% | Population Membrane Permeable-Phenotype (%) [7]: 0% | Population Mitochondria Different-Phenotype (%) [7]: 8% | Population Mitotic Cells (%) [7]: 63% | Population Normal (%) [7]: 83% | Population Pyknosed Nuclei (%) [7]: 24% | Population Tubulin-Different-Phenotype (%) [7]: 23% | Population Apoptotic (%) [8]: 34% | Population Fragmented Nuclei (%) [8]: 25% | Population Healthy Nuclei (%) [8]: 46% | Population Hoechst High Intensity Objects (%) [8]: 17% | Population Membrane Permeable-Phenotype (%) [8]: 6% | Population Mitochondria Different-Phenotype (%) [8]: 6% | Population Mitotic Cells (%) [8]: 65% | Population Normal (%) [8]: 82% | Population Pyknosed Nuclei (%) [8]: 28% | Population Tubulin-Different-Phenotype (%) [8]: 38% | Population Apoptotic (%) [9]: 75% | Population Fragmented Nuclei (%) [9]: 32% | Population Healthy Nuclei (%) [9]: 60% | Population Hoechst High Intensity Objects (%) [9]: 1% | Population Membrane Permeable-Phenotype (%) [9]: 0% | Population Mitochondria Different-Phenotype (%) [9]: 8% | Population Mitotic Cells (%) [9]: 25% | Population Normal (%) [9]: 98% | Population Pyknosed Nuclei (%) [9]: 7% | Population Tubulin-Different-Phenotype (%) [9]: 55% | Population Apoptotic (%) [10]: 20% | Population Fragmented Nuclei (%) [10]: 44% | Population Healthy Nuclei (%) [10]: 44% | Population Hoechst High Intensity Objects (%) [10]: 0% | Population Membrane Permeable-Phenotype (%) [10]: 5% | Population Mitochondria Different-Phenotype (%) [10]: 7% | Population Mitotic Cells (%) [10]: 80% | Population Normal (%) [10]: 99% | Population Pyknosed Nuclei (%) [10]: 12% | Population Tubulin-Different-Phenotype (%) [10]: 74% | Population Apoptotic (%) [11]: 42% | Population Fragmented Nuclei (%) [11]: 16% | Population Healthy Nuclei (%) [11]: 62% | Population Hoechst High Intensity Objects (%) [11]: 24% | Population Membrane Permeable-Phenotype (%) [11]: 1% | Population Mitochondria Different-Phenotype (%) [11]: 6% | Population Mitotic Cells (%) [11]: 57% | Population Normal (%) [11]: 75% | Population Pyknosed Nuclei (%) [11]: 21% | Population Tubulin-Different-Phenotype (%) [11]: 23% | Population Apoptotic (%) [12]: 37% | Population Fragmented Nuclei (%) [12]: 23% | Population Healthy Nuclei (%) [12]: 42% | Population Hoechst High Intensity Objects (%) [12]: 21% | Population Mitotic Cells (%) [12]: 62% | Population Normal (%) [12]: 78% | Population Pyknosed Nuclei (%) [12]: 33% | Population Tubulin-Different-Phenotype (%) [12]: 27%
